From ChEMBL document CHEMBL3232705, “Discovery of isoquinolinone indole acetic acids as antagonists of chemoattractant receptor homologous molecule expressed on Th2 cells (CRTH2) for the treatment of allergic inflammatory diseases” (J Med Chem, 2014)
Each block holds one compound with its values, some of them ahead of it. Calls of active or inactive are those of the source. No cut-off for these calls is given here.

Columns and labels:
[1] = test system: Rattus norvegicus; test: Oral bioavailability in rat; conditions: in vivo
[2] = test system: Mus musculus; test: Antiallergic inflammatory activity in oxazolone induced contact hypersensitivity mouse model assessed as reduction ear swelling at 3 mg/kg, po prior to oxazolone and 7 hrs post challenge measured after 24 hrs; type: functional
Procedure, shortened: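 Mice sensitized on the shaved abdomen with 2% oxazolone in ethanol one week before challenge. Dosed orally 1 h before the left ear was challenged with 10 μL of 2% oxazolone (ethanol on the right ear as control), then redosed 7 h after challenge. Ear thickness measured by micrometer; swelling taken as 24 h post-challenge minus pre-challenge thickness. Unpaired t test.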

[3] = organism: Rattus norvegicus; test: Clearance in rat; conditions: in vivo
[4] = test system: Mus musculus; test: Antiallergic activity in house dust mite-induced allergic airway disease BALB/c mouse model assessed as reduction in airway inflammation at 1 mg/kg, ip qd after 17 days; type: functional, organism-based; parameters: dose 1 mg/kg
[5] = target: T1, Prostaglandin D2 receptor 2 (Homo sapiens, UniProt Q9Y5Y4); test: Antagonist activity at human recombinant CRTh2 expressed in CHO-K1 cells by cAMP TR FRET assay; type: functional, cell-based
T1 sequence (Q9Y5Y4 whole entry): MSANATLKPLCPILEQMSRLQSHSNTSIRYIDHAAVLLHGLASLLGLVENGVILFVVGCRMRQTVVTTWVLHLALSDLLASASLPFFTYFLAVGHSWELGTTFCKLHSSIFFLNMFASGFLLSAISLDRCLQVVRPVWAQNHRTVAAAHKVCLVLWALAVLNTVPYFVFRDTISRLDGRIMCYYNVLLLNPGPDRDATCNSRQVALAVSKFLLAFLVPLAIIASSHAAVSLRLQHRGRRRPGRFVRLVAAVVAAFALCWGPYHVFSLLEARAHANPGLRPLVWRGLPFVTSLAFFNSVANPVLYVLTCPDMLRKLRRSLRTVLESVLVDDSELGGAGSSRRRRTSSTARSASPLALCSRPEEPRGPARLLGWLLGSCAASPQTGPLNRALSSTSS

[6] = Oral bioavailability in rat at 10 mg/kg; type: ADME, organism-based; conditions: in vivo
[7] = Clearance in rat at 2 mg/kg, iv and 10 mg/kg, po; type: ADME, organism-based; conditions: in vivo
[8] = Half life in monkey at 2 mg/kg, iv; type: ADME, organism-based, Macaca mulatta; parameters: dose 2 mg/kg, route intravenous; conditions: rhesus monkey, in vivo
Procedure, shortened: (§1)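 Single intravenous dose of 2 mg/kg and single oral dose of 10 mg/kg, given separately, in rat, dog and monkey. Clearance and half-life taken from the iv arm; Cmax from the oral arm.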

[9] = Clearance in dog at 2 mg/kg, iv; type: ADME, organism-based, Canis lupus familiaris; parameters: dose 2 mg/kg, route intravenous; conditions: in vivo
Procedure, shortened: as §1

[10] = Volume of distribution at steady state in monkey at 2 mg/kg, iv; type: ADME, organism-based, Macaca mulatta; parameters: dose 2 mg/kg, route intravenous; conditions: rhesus monkey, in vivo, read-out: Vdss
[11] = Metabolic clearance in monkey hepatocytes measured per 10^6 cells; type: ADME, cell-based, Macaca mulatta, Hepatocyte; conditions: rhesus monkey, read-out: CLH
[12] = Metabolic clearance in dog hepatocytes measured per 10^6 cells; type: ADME, cell-based, Canis lupus familiaris, Hepatocyte; conditions: read-out: CLH
[13] = Oral bioavailability in monkey at 10 mg/kg; type: ADME, organism-based, Macaca mulatta; conditions: rhesus monkey, in vivo
[14] = Plasma clearance in rat at 5 mg/kg, iv measured after 24 hrs by LC-MS analysis; type: ADME, organism-based; parameters: dose 5 mg/kg, route intravenous
Procedure, shortened: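 Bile duct-cannulated rats received a single iv dose of 5 mg/kg. Average plasma clearance was determined, and parent drug was quantified in bile and urine collected over 24 h.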

[15] = Half life in dog at 2 mg/kg, iv; type: ADME, organism-based, Canis lupus familiaris; parameters: dose 2 mg/kg, route intravenous; conditions: in vivo
Procedure, shortened: as §1

[16] = test system: Rattus norvegicus; test: In vivo intrinsic biliary clearance in rat; type: ADME, organism-based, Bile
[17] = Volume of distribution at steady state in dog at 2 mg/kg, iv; type: ADME, organism-based, Canis lupus familiaris; parameters: dose 2 mg/kg, route intravenous; conditions: in vivo, read-out: Vdss
[18] = Cmax in monkey at 10 mg/kg, po; type: ADME, organism-based, Macaca mulatta; parameters: dose 10 mg/kg, route oral; conditions: rhesus monkey, in vivo
Procedure, shortened: as §1

[19] = Metabolic clearance in rat hepatocytes measured per 10^6 cells; type: ADME, cell-based, Hepatocyte; conditions: read-out: CLH
[20] = Drug excretion in dog feces assessed as drug recovery at 5 mg/kg, iv measured after 24 hrs by LC-MS analysis; type: ADME, organism-based, Canis lupus familiaris; parameters: dose 5 mg/kg, route intravenous; conditions: faeces, read-out: Drug recovery
Procedure, shortened: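 Dogs given a single intravenous dose of 5 mg/kg; unchanged parent drug measured in the feces.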

[21] = Cmax in dog at 10 mg/kg, po; type: ADME, organism-based, Canis lupus familiaris; parameters: dose 10 mg/kg, route oral; conditions: in vivo
Procedure, shortened: as §1

[22] = Drug excretion in rat bile assessed as drug recovery at 5 mg/kg, iv measured after 24 hrs by LC-MS analysis; type: ADME, organism-based; parameters: dose 5 mg/kg, route intravenous; conditions: read-out: Drug recovery
Procedure, shortened: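 Bile duct-cannulated rats given a single iv dose of 5 mg/kg; parent drug recovered in bile and urine over 24 h.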

[23] = test system: Hepatocyte; test: In vitro intrinsic biliary clearance in sandwich cultured rat hepatocytes measured; type: ADME, cell-based, Bile
Procedure, shortened: (§2)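 Sandwich-cultured hepatocytes incubated with substrate at 1–50 μM (rat) or 1–10 μM (human), with and without Ca2+. Biliary excretion taken as the difference in cellular accumulation between the two conditions. Intrinsic biliary clearance calculated as amount excreted into bile divided by substrate concentration over time.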

[24] = Clearance in monkey at 2 mg/kg, iv; type: ADME, organism-based, Macaca mulatta; parameters: dose 2 mg/kg, route intravenous; conditions: rhesus monkey, in vivo
Procedure, shortened: as §1

[25] = test system: Hepatocyte; test: In vitro intrinsic biliary clearance in sandwich cultured human hepatocytes measured; type: ADME, cell-based, Bile
Procedure, shortened: as §2

[26] = Oral bioavailability in dog at 10 mg/kg; type: ADME, organism-based, Canis lupus familiaris; conditions: in vivo

Structure (SMILES): C[C@@H]1C[C@H]2[C@@H]3CCC4=CC(=O)C=C[C@]4(C)[C@@]3(F)[C@@H](O)C[C@]2(C)[C@@]1(O)C(=O)CO
inhibition [4]: Active

Structure (SMILES): Cc1c(Cc2ccc(=O)n(CCCC(F)(F)F)c2)c2cc(F)ccc2n1CC(=O)O
IC50 [5]: 150 nM

Structure (SMILES): Cc1c(-c2ccc(=O)n(CC(F)(F)F)c2)c2cc(Cl)ccc2n1CC(=O)O
IC50 [5]: 148 nM

Structure (SMILES): Cc1ccc2c(c1)c(-c1ccc(=O)n(CC(F)(F)F)c1)c(C)n2CC(=O)O
IC50 [5]: 1120 nM

Structure (SMILES): COc1ccc2c(c1)c(-c1ccc(=O)n(CC(F)(F)F)c1)c(C)n2CC(=O)O
IC50 [5]: 2000 nM

Structure (SMILES): Cc1c(Cc2ccc(=O)n(Cc3ccc(F)cc3F)c2)c2cc(F)ccc2n1CC(=O)O
bioavailability [6]: 4% | clearance [7]: 32 mL/min/kg | IC50 [5]: 4 nM

Structure (SMILES): Cc1c(Cc2ccc(=O)n(CC(F)(F)F)n2)c2cc(F)ccc2n1CC(=O)O
IC50 [5]: 18 nM

Structure (SMILES): Cc1c(-c2ccc(=O)n(Cc3ccc(F)cc3F)c2)c2cc(F)ccc2n1CC(=O)O
IC50 [5]: 17 nM

Structure (SMILES): Cc1c(-c2ccc(OCCCC(F)(F)F)nc2)c2cc(F)ccc2n1CC(=O)O
IC50 [5]: 689 nM

Structure (SMILES): Cc1c(-c2ccc(=O)n(C(C)C)c2)c2cc(Cl)ccc2n1CC(=O)O
IC50 [5]: 195 nM

Structure (SMILES): Cc1c(Cc2ccc(=O)n(Cc3cccc(F)c3)n2)c2cc(F)ccc2n1CC(=O)O
IC50 [5]: 8 nM

Structure (SMILES): Cc1c(-c2cn(CCCC(F)(F)F)c(=O)c3ccccc23)c2cc(F)ccc2n1CC(=O)O
bioavailability [1]: < 5% | inhibition in vivo at 3 mg/kg [2]: 30.4% | clearance [3]: 35 mL/min/kg | IC50 [5]: 1 nM

Structure (SMILES): Cc1c(-c2cn(CC(C)(C)C)c(=O)c3ccccc23)c2cc(F)ccc2n1CC(=O)O
inhibition in vivo at 3 mg/kg [2]: 47.4%

Structure (SMILES): Cc1c(-c2cn(CC(F)(F)F)c(=O)c3c2CCCC3)c2cc(F)ccc2n1CC(=O)O
IC50 [5]: 1000 nM

Structure (SMILES): Cc1c(-c2ccc(=O)n(CCCC(F)(F)F)c2)c2cc(F)ccc2n1CC(=O)O
IC50 [5]: 16 nM

Now from value to compound, other results behind:

bioavailability [1]: 35% | clearance [3]: 20 mL/min/kg
Structure (SMILES): Cc1c(-c2cn(CC(F)(F)F)c(=O)c3ccccc23)c2cc(F)ccc2n1CC(=O)O
inhibition in vivo at 3 mg/kg [2]: 32.8%

IC50 [5]: 0.8 nM
Structure (SMILES): Cc1c(-c2ccc(=O)n(Cc3cccc(F)c3F)c2)c2cc(F)ccc2n1CC(=O)O

IC50 [5]: 11 nM
Structure (SMILES): Cc1c(Cc2ccc(=O)n(CCCC(F)(F)F)n2)c2cc(F)ccc2n1CC(=O)O

IC50 [5]: 556 nM
Structure (SMILES): Cc1c(-c2ccc(=O)n(C(C)C)c2)c2ccccc2n1CC(=O)O

half-life [8]: 2.3 h | clearance [9]: 20 mL/min/kg | Vd [10]: 0.4 L/kg | hepatocyte CLint [11]: < 5 µL/min/1e6 cells | hepatocyte CLint [12]: < 5 µL/min/1e6 cells | bioavailability [13]: 12% | clearance [14]: 14 mL/min/kg | half-life [15]: 2.3 h | CL [16]: 3.8 mL/min/kg | Vd [17]: 0.4 L/kg | Cmax [18]: 246 ng/mL | hepatocyte CLint [19]: < 5 µL/min/1e6 cells | dose excreted at 24 h [20]: > 90% | Cmax [21]: 716 ng/mL | dose excreted at 24 h [22]: 27% | CLH [23]: < 2.6 µL/min/µg | clearance [24]: 21 mL/min/kg | CLH [25]: < 1 µL/min/µg | bioavailability [26]: 8%
Structure (SMILES): Cc1c(Cc2ccc(=O)n(Cc3ccc(F)cc3F)n2)c2cc(F)ccc2n1CC(=O)O

IC50 [5]: 21 nM
Structure (SMILES): Cc1c(-c2ccc(=O)n(Cc3c(F)cccc3F)c2)c2ccccc2n1CC(=O)O

bioavailability [6]: 20% | clearance [7]: 7 mL/min/kg | IC50 [5]: 52 nM
Structure (SMILES): Cc1c(Cc2ccc(=O)n(CC(F)(F)F)c2)c2cc(F)ccc2n1CC(=O)O

IC50 [5]: 6 nM
Structure (SMILES): Cc1c(Cc2ccc(=O)n(Cc3ccc(F)cc3)n2)c2cc(F)ccc2n1CC(=O)O

IC50 [5]: 6 nM
Structure (SMILES): Cc1c(-c2ccc(=O)n(Cc3c(F)cccc3F)c2)c2cc(F)ccc2n1CC(=O)O

IC50 [5]: 2 nM
Structure (SMILES): Cc1c(Cc2ccc(=O)n(Cc3cc(F)ccc3F)n2)c2cc(F)ccc2n1CC(=O)O

IC50 [5]: 192 nM
Structure (SMILES): Cc1c(-c2cn(Cc3ccccc3)c(=O)c3c2CCCC3)c2cc(F)ccc2n1CC(=O)O

IC50 [5]: 14 nM
Structure (SMILES): Cc1c(-c2cn(Cc3ccccc3)c(=O)c3ccccc23)c2cc(F)ccc2n1CC(=O)O

IC50 [5]: 70 nM
Structure (SMILES): Cc1c(-c2ccc(=O)n(C(C)C)c2)c2cc(F)ccc2n1CC(=O)O

IC50 [5]: 84 nM
Structure (SMILES): Cc1c(-c2ccc(=O)n(CC(F)(F)F)c2)c2cc(F)ccc2n1CC(=O)O

bioavailability [6]: < 10% | clearance [7]: 15 mL/min/kg
Structure (SMILES): Cc1c(-c2ccc(=O)n(Cc3ccccc3)c2)c2cc(F)ccc2n1CC(=O)O
